This excerpt belongs to a sample that is enriched for hits.
HSF1 activator: increases HSF-1 driven luciferase reporter signal | activation, % at 9 µM | NIH3T3-HGL HSF-1 luciferase reporter, MG132, 8 h; 100% = twice DMSO control signal | AID 504408 | 300,000 tested, 1.7% active;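 active means mean replicate activation of at least 50% with a set share of replicates each reaching 50%; inconclusive means only one of those two conditions met; inactive means mean below 50% and too few replicates reaching it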;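 further: 0% = median of the neutral control wells and 100% = twice that signal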
Lmaj promast: Leishmania major promastigote growth inhibition; Leishmania major promastigotes, resazurin fluorescence viability; inhibition, % at 10 µM; 200,000 tested, 9% active; AID 1063; in the data active means inhibition above about 50%;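 further: promastigotes grown with compound for 44 hours at 28 °C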
Hsp70 activator: transcriptional activators of Hsp70 | HeLa Hsp70 promoter luciferase reporter, luminescence; scaled: vehicle 0, proteasome-inhibitor control 100% | activation, % at 10 µM | 200,000 tested, 0.04% active | AID 1203;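 active means activation above the mean across all tested compounds plus 3 SD, cutoff set per campaign, cut at about 5.5% in these data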;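 further: 100% = MG132 at 30 µM as the positive control and 0% = DMSO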
T cruzi inh: blocks replication of Trypanosoma cruzi | inhibition, % (no concentration beside the values) | T. cruzi beta-gal in NIH3T3, luminescence, 90 h | 300,000 tested, 1.4% active;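 active means mean inhibition across valid replicates above about 55%, limit read from the data; inconclusive means mean below that limit but half or more replicates reach it; inactive means mean below it, under half of replicates reach it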;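 further: signal also drops with host cell toxicity which is not excluded here; 0% = plate median of DMSO wells and 100% = zero luminescence signal; higher percent means less beta-gal luminescence so fewer parasites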
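System: NIH/3T3 fibroblasts plus reporter T. cruzi. Medium: DMEM plus 2% FBS. Probe or stimulus: 5000 reporter trypomastigotes per well. Compound: single 50 nL compound addition per well in DMSO. Incubation: co-culture of at least 90 h after 3 h attachment. Detection: GalScreen β-gal luminescence, detergent lysis, 60 min. Evaluation: parasite load inhibition, %.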
HSF1 inhib: HSF1 inhibition. NIH3T3-HGL HSE-luciferase, MG132-induced, luminescence 8 h; stronger effect = lower value. activity change, negative = inhibition, % at 7.5 µM (by protocol). 300,000 tested, 0.77% active;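 active means more than half of replicate wells show activity change below -50%, luminescence cut by over half; inconclusive means some wells, but at most half, below -50%; inactive means no replicate well below -50%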;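 further: luciferase reports HSF-1 transcriptional activity via heat shock element; 0% = median of DMSO wells and -100% = zero luminescence signal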
An asterisk follows results filed as active; ? = inconclusive; nt = not tested or not shown.

SMILES	HSF1 activator	Lmaj promast	Hsp70 activator	T cruzi inh	HSF1 inhib
CN1CCN(c2nc(N3CCN(CCO)CC3)nc3ccccc23)CC1	-1.1	100.2*	-0.6	15.6	1.8
CC1(C)NC(=O)N(CCOCCOc2ccccc2-c2ccccc2)C1=O	2.1	-0.5	0.1	-9.4	-4.1
Cc1nn(Cc2ccc(F)cc2)c(Cl)c1/C=N/NC(=O)c1ccccc1	4.0	-7.4	-0.1	66.1*	4.8
CCC(=O)Nc1c(C#N)c2nc3ccccc3nc2n1C1CCCCC1	13.1	4.1	-0.2	10.7	1.2
CC(NCC(=O)NCCc1ccc(S(N)(=O)=O)cc1)c1ccc(F)cc1 (stereo not given)	52.5*	nt	nt	7.2	7.6
COc1ccc(C)cc1NC(=O)CN1C(=O)COc2ccc(S(=O)(=O)N3CCCCC3)cc21	1.6	nt	nt	-3.2	-6.5
C=CCN1C(c2ccc(OCC)cc2)=CS/C1=C(\C#N)c1nnc2n1CCCCC2	27.0	5.8	-0.3	13.3	5.2
CCn1ccnc1CN(C)Cc1nc(-c2ccc(C(=O)OC)cc2)no1	-15.9	nt	nt	1.0	2.3
Cc1ccc(C)c2[nH]c(=O)c(C(c3nnnn3Cc3ccccc3)N3CCc4ccccc4C3)cc12 (stereo not given)	19.1	73.4*	-0.1	?	4.4
Cc1ccn(CC(=O)N2CCCC(N3CCN(Cc4ccc5c(c4)OCO5)CC3)C2)n1 (stereo not given)	-3.9	nt	nt	9.3	-6.8
CC1CCN(CCOc2ccc(Cl)c(Cl)c2)CC1	-22.1	87.6*	-0.1	-3.1	-3.0
COc1ccc(/C=C/CN2CCN(Cc3ccc(F)cc3)C(CCO)C2)cc1 (stereo not given)	-7.8	68.0*	-0.2	8.3	0.9
COc1ccc(-c2cc(C3CCN(c4ccc(C(C)=O)cc4[N+](=O)[O-])CC3)[nH]n2)cc1	-30.6	35.1	-0.2	63.0*	-29.5
CCCc1ccc(-c2cc(C(=O)N/N=C/c3ccc([N+](=O)[O-])o3)c3ccccc3n2)cc1	-31.0	99.9*	-0.3	61.1*	-9.6
Cc1nn(-c2ccccc2)c2c1C(c1ccncc1)C(C#N)=C(N)O2 (stereo not given)	25.6	1.3	-0.3	-18.8	1.5
CCOC(CNC(=O)Cc1c(C)nc2c(-c3ccccc3)c(C)nn2c1C)OCC	4.5	-1.4	-0.2	-19.0	-1.7
Cc1ccc(S(=O)(=O)CCC(=O)NCc2ccccc2)cc1	8.4	57.5*	-0.4	-5.3	-7.9
Cc1occc1C(=O)N/N=C/c1cccc2ccccc12	63.5*	nt	nt	1.9	27.0
O=C(C1CCCN(c2ncnc3c2nc2n3CCCCC2)C1)N1CCN(c2ccccc2F)CC1 (stereo not given)	19.9	nt	nt	17.0	5.9
Cc1cc2c(cc1C)NC(c1nc3ccccc3[nH]1)C1=C(CC(C)(C)CC1=O)N2 (stereo not given)	8.7	91.5*	0.1	44.6	7.6
COc1ccc(C(=O)Nc2ccc(S(=O)(=O)N3CCCCC3)cc2)cc1	1.3	9.2	-0.2	2.2	-1.1
O=C(c1cc2cc(Cl)ccc2[nH]1)N1CCN(c2ccccn2)CC1	-16.0	nt	nt	-4.5	-0.1
CN(c1ccccc1)S(=O)(=O)c1ccc(Cl)c(C(=O)Nc2ccc(-c3nc4ccccc4[nH]3)cc2)c1	26.7	95.7*	-0.2	57.0*	29.4
COc1ccc(NC(=O)CCN2C(=O)c3ccc([N+](=O)[O-])cc3C2=O)c(OC)c1	4.9	89.9*	-0.2	-9.1	-1.0
CCn1cnc2cc(NCc3ccc(N(C)C)cc3)ccc21	-44.0	-2.2	0.2	31.1	-25.5
SMILES	HSF1 activator	Lmaj promast	Hsp70 activator	T cruzi inh	HSF1 inhib
O=C1CC(c2ccccc2)CC(O)=C1C=Nc1ccccc1 (stereo not given)	119.2*	7.6	-0.3	-28.2	68.2
COc1cc(/C=C2\SC(=O)N(CCNC(=O)c3sc4cc(F)ccc4c3Cl)C2=O)cc(OC)c1OC	-9.4	-4.8	0.7	-11.7	2.9
COc1ccccc1C(=O)Oc1ccc2ccc(=O)oc2c1	-5.1	nt	nt	-5.7	-4.7
COc1ccccc1OCCN1CSC(=S)N(C)C1	-7.9	100.3*	-0.3	9.1	-2.0
O=c1cc(CN2CCN(c3cccc(Cl)c3)CC2)c2cc(O)c(-c3ccccc3)cc2o1	14.0	4.4	0.0	0.8	-2.4
COc1cc(CNc2ccccc2Oc2cc(=O)n(C)c(=O)n2C)cc(OC)c1OC	31.1	11.7	-0.4	-8.4	9.7
CCCN(CCC)c1nc(N(CCC)CCC)[nH]c(=O)n1	2.3	57.3*	0.1	44.8	7.1
COc1c(C)cccc1C(=O)NC(=S)Nc1ccccc1N1CCCC1	45.5	nt	nt	2.5	18.5
Cc1cc2ccccc2c(=O)n1CC(=O)Nc1ccc2c(c1)OCO2	-73.6	-4.0	1.0	-24.8	-67.9*
COc1ccc(OC)c(Nc2c3c(nc4ccccc24)CCC3)c1	-22.7	nt	nt	58.8*	-24.2
Brc1cccc(OCCCNC2CCCC2)c1	7.5	nt	nt	5.5	-3.7
CN(C)C(=O)c1ccc(NC(=O)CN2C(=O)NC3(CCCc4ccccc43)C2=O)cc1 (stereo not given)	-4.2	nt	nt	-19.1	-5.0
Cc1cc(C)cc(NC(=O)Nc2ccc(-n3ccc(C(F)(F)F)n3)cc2)c1	47.5	nt	nt	9.1	16.2
COc1ccc(S(=O)(=O)Nc2ccc3c(c2)OCCO3)cc1Cl	-7.0	70.8*	-0.4	10.5	-2.9
Cc1ccccc1OCCSc1nc2ncnc(N)c2[nH]1	-12.9	8.1	0.0	-14.6	-4.0
CN(C(=O)c1cc(S(=O)(=O)N2CCc3ccccc32)cn1C)C1CCCCC1	-4.4	nt	nt	21.1	-3.4
CCN1CCN(C(=O)c2ccc3c(c2)N(Cc2ccccc2F)C(=O)c2ccccc2S3(=O)=O)CC1	-2.9	nt	nt	10.3	-7.1
COc1ccc(CCN(C(=O)c2cccc(F)c2)C2CC(=O)N(c3ccc(OC)cc3)C2=O)cc1 (stereo not given)	5.5	72.4*	-0.1	1.8	3.1
COc1ccc(CNCC(O)(c2ccccc2)c2ccc(Cl)cc2)cc1 (stereo not given)	33.3	18.3	-0.1	29.9	-4.6
C/C(=N\NC(=O)c1cc([N+](=O)[O-])cc([N+](=O)[O-])c1)c1ccco1	0.0	-1.5	-0.2	57.3*	-6.8
O=C(NNC1=Nc2cccc3cccc1c23)c1ccc(Br)cc1	-13.4	82.1*	-0.1	62.0*	-9.0
Cc1cccc(N(C(=O)c2nsc(Cl)c2Cl)C(C(=O)NC2CCCC2)c2ccc(O)cc2)c1C (stereo not given)	17.5	98.0*	-0.2	30.3	9.5
Cc1ccc(-c2nc(-c3ccccn3)no2)cc1	-80.4	2.1	-0.6	-8.2	-78.3*
O=C(O)CN1C(=O)C2C3CC(C2C1=O)C1C(c2ccc(F)cc2)c2sc(=O)[nH]c2SC31 (stereo not given)	6.9	-5.5	-0.3	-2.8	-3.9
Cc1cccc(NC(=S)NNC(=O)c2nn(C)cc2Cl)c1	-2.5	-6.3	-0.3	-5.1	13.6
SMILES	HSF1 activator	Lmaj promast	Hsp70 activator	T cruzi inh	HSF1 inhib
CCOC(=O)COc1ccc(/C=C2\NC(=S)N(CC)C2=O)cc1	13.2	97.4*	-0.1	-38.2	-3.5
O/N=C1\CCCc2c1nc(-c1ccccc1F)n2O	-9.0	nt	nt	-2.9	-2.3
Cc1cc(C)nc(/N=C(\N)Nc2ccc(S(=O)(=O)Nc3nccc(C)n3)cc2)n1	-6.6	-11.8	-0.1	2.1	3.5
O=C1/C(=C/c2ccccn2)COc2ccccc21	24.5	100.4*	0.1	-8.8	0.2
CCOC(=O)c1ccc(NC(=S)NCCc2ccc(OC)c(OC)c2)cc1	-35.4	nt	nt	4.1	-33.1
COc1cccc(OCC(O)CN2CCC(C)CC2)c1 (stereo not given)	7.5	71.4*	-0.3	-5.9	-3.9
CC(=O)c1ccc(NC(=S)N(C)C2CCN(C)CC2)cc1	22.5	32.5	-0.1	8.1	-6.7
